# Assays:
# [1] = test system: Ezh2 or Suz12, H3K27me3 at Hox-A clusters; test: ChIP, polycomb factors and H3K27me3 at Hox-A cluster; assay type: cell-based, murine; conditions: NJL-infected progenitors, qualitative
# Method in brief: (§1)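 Mouse Lin- marrow cells were cytokine-stimulated, retrovirally transduced, selected with 1μg/mL puromycin and kept in SCF-only medium. ChIP used 1∼2 million cells for histone marks and 2∼3 million for other factors (p300 antibody 10μg). Equal nonspecific IgG served as antibody control and Chr8Int as negative locus. Triplicate SYBR qPCR gave % of input and fold over IgG.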
# [2] = test system: H3K27ac on Hoxa9; test: ChIP, Hoxa9-associated H3 acetylation; assay type: cell-based, murine; conditions: marrow progenitors 15 days after transduction, NJL-transduced cells
# Method in brief: as §1
# [3] = test system: H3K4me3 or H3; test: CoIP in transiently transfected 293 cells; assay type: binding; conditions: qualitative
# Method in brief: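 Nuclei underwent limited micrococcal nuclease digestion to release mainly mononucleosomes, and insoluble material was removed by centrifugation. Supernatant was incubated with FLAG- or HA-agarose, or with magnetic beads coupled to anti-H3K4me3 or control antibodies. After extensive washing, precipitated proteins were analysed by immunoblot.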
# [4] = test system: p300 on Hoxa9; test: ChIP, p300 recruitment on Hoxa9; assay type: cell-based, murine; conditions: 15 days after transduction; qualitative
# Method in brief: as §1
# [5] = test system: WDR5, RBBP5, and MLL2 on Hoxa9; test: ChIP, WDR5, RBBP5 and MLL2 on Hoxa9; assay type: cell-based, murine; conditions: marrow progenitors 15 days after transduction; qualitative
# Method in brief: as §1
# [6] = test system: mice transplanted with transduced bone marrow progenitors; test: Murine bone marrow transplantation leukemogenic assay; assay type: in vivo; conditions: 12 mice
# Method in brief: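 Lin- marrow from femur and tibia (balb/C or b/6) was prestimulated 2-3 days with SCF, 5ng/mL FLT3 ligand, IL3 and IL6. Cells were infected with MSCV retrovirus encoding 3xFLAG fusion or empty vector. 100,000 cells were injected via tail vein into sublethally irradiated syngeneic mice, 12 per group, and leukemia kinetics were followed.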
molecule,measurement,setting,value
"NJL: NUP98 amino acids 1-514 fused to amino acids 1489-1690 of JARID1A transcript variant 1 (protein, left off: 3xFLAG, N-terminal, kept) MFNKSFGTPFGGGTGGFGTTSTFGQNTGFGTTSGGAFGTSAFGSSNNTGGLFGNSQTKPGGLFGTSSFSQPATSTSTGFGFGTSTGTANTLFGTASTGTSLFSSQNNAFAQNKPTGFGNFGTSTSSGGLFGTTNTTSNPFGSTSGSLFGPSSFTAAPTGTTIKFNPPTGTDTMVKAGVSTNISTKHQCITAMKEYESKSLEELRLEDYQANRKGPQNQVGAGTTTGLFGSSPATSSATGLFSSSTTNSGFAYGQNKTAFGTSTTGFGTNPGGLFGQQNQQTTSLFSKPFGQATTTQNTGFSFGNTSTIGQPSTNTMGLFGVTQASQPGGLFGTATNTSTGTAFGTGTGLFGQTNTGFGAVGSTLFGNNKLTTFGSSTTSAPSFGTTSGGLFGNKPTLTLGTNTNTSNFGFGTNTSGNSIFGSKPAPGTLGTGLGAGFGTALGAGQASLFGNNQPKIGGPLGTGAFGAPGFNTTTATLGFGAPQAPVALTDPNASAAQQAVLQQHINSLTYSPFGMEEKPLKVKGKDSSEKKRKRKLEKVEQLFGEGKQKSKELKKMDKPRKKKLKLGADKSKELNKLAKKLAKEEERKKKKEKAAAAKVELVKESTEKKREKKVLDIPSKYDWSGAEESDDENAVCAAQNCQRPCKDKVDWVQCDGGCDEWFHQVCVGVSPEMAENEDYICINCAKKQGPVSPGPAPPPSFIMSYKLPMEDLKETS",restriction of polycomb factors (Ezh2 or Suz12),[1],restricted within Hoxa11-a13
same,elevation of H3K27ac on Hoxa9,[2],"> 2,000 fold"
same,association with H3K4me3 or H3,[3],associated with H3K4me3 or H3
same,p300 recruitment on Hoxa9,[4],recruitment of p300
same,"WDR5, RBBP5, and MLL2 on Hoxa9",[5],high levels
same,average time to death of AML,[6],69 days
